What was measured:
Assay type in all cases: functional
CCRF-CEM = assay: Growth inhibition of human CCRF-CEM cells after 48 hrs
In short: (§1)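 NCI ~60-line screen. Cells were grown in RPMI 1640 with 5% FBS and 2 mM L-glutamine and plated at 5000–40000 cells/well. After a 24 h preincubation, five drug concentrations from DMSO stocks were added for 48 h at 37 °C. Cells were TCA-fixed, stained with SRB and read at 515 nm. GI50 was taken from time-zero and control absorbances and reported as pGI50.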

HL-60 = assay: Growth inhibition of human HL60 cells after 48 hrs; details: HL-60, 48 h; in short: as §1
MOLT-4 = assay: Growth inhibition of human MOLT4 cells after 48 hrs; details: MOLT-4, 48 h; in short: as §1
RPMI-8226 = assay: Growth inhibition of human RPMI8226 cells after 48 hrs; details: RPMI-8226, 48 h; in short: as §1
EKVX = assay: Growth inhibition of human EKVX cells after 48 hrs; in short: as §1
HOP-92 = assay: Growth inhibition of human HOP92 cells after 48 hrs; details: HOP-92, 48 h; in short: as §1
NCI-H226 = assay: Growth inhibition of human NCI-H226 cells after 48 hrs; details: NCI-H226, 48 h; in short: as §1
NCI-H23 = assay: Growth inhibition of human NCI-H23 cells after 48 hrs; in short: as §1
NCI-H322M = assay: Growth inhibition of human NCI-H322M cells after 48 hrs; in short: as §1
HCT-116 = assay: Growth inhibition of human HCT116 cells after 48 hrs; details: HCT-116, 48 h; in short: as §1
HT-29 = assay: Growth inhibition of human HT29 cells after 48 hrs; details: HT-29, 48 h; in short: as §1
KM12 = assay: Growth inhibition of human KM12 cells after 48 hrs; details: KM12, 48 h; in short: as §1
SF-268 = assay: Growth inhibition of human SF268 cells after 48 hrs; details: SF-268, 48 h; in short: as §1
SF-295 = assay: Growth inhibition of human SF295 cells after 48 hrs; details: SF-295, 48 h; in short: as §1
SF-539 = assay: Growth inhibition of human SF539 cells after 48 hrs; details: SF-539, 48 h; in short: as §1
SNB-19 = assay: Growth inhibition of human SNB19 cells after 48 hrs; details: SNB-19, 48 h
In short: (§2)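 NCI 60-line screen: cells in RPMI 1640 with 5% FBS and 2 mM L-glutamine, plated at 5000–40000 cells/well, grown 24 h (37 °C, 5% CO₂), then exposed to five 10-fold or ½-log dilutions (DMSO stock) for 48 h. Fixed with TCA (final 10% for adherent cells, 16% for suspension cells), then SRB stained with absorbance at 515 nm. GI50 from percentage growth relative to time-zero and control wells.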

U-251 = assay: Growth inhibition of human U251 cells after 48 hrs; details: U-251, 48 h; in short: as §2
LOX IMVI = assay: Growth inhibition of human LOXIMVI cells after 48 hrs; in short: as §1
Malme-3M = assay: Growth inhibition of human MALME3M cells after 48 hrs; in short: as §1
M14 = assay: Growth inhibition of human M14 cells after 48 hrs; details: M14, 48 h; in short: as §1
SK-MEL-5 = assay: Growth inhibition of human SK-MEL5 cells after 48 hrs; details: SK-MEL-5, 48 h; in short: as §1
UACC-257 = assay: Growth inhibition of human UACC257 cells after 48 hrs; details: UACC-257, 48 h; in short: as §2
UACC-62 = assay: Growth inhibition of human UACC62 cells after 48 hrs; details: UACC-62, 48 h; in short: as §2
OVCAR-5 = assay: Growth inhibition of human OVCAR5 cells after 48 hrs; details: OVCAR-5, 48 h; in short: as §1
OVCAR-8 = assay: Growth inhibition of human OVCAR8 cells after 48 hrs; details: OVCAR-8, 48 h; in short: as §1
A498 = assay: Growth inhibition of human A498 cells after 48 hrs; details: A498, 48 h; in short: as §1
CAKI-1 = assay: Growth inhibition of human CAKI1 cells after 48 hrs; details: CAKI-1, 48 h; in short: as §1
RXF 393 = assay: Growth inhibition of human RXF393 cells after 48 hrs; details: RXF 393, 48 h; in short: as §1
TK-10 = assay: Growth inhibition of human TK10 cells after 48 hrs; details: TK-10, 48 h; in short: as §2
DU-145 = assay: Growth inhibition of human DU145 cells after 48 hrs; details: DU-145, 48 h; in short: as §1
MCF7 = assay: Growth inhibition of human MCF7 cells after 48 hrs; details: MCF7, 48 h; in short: as §1
MDA-MB-231 = assay: Growth inhibition of human MDA-MB-231 cells after 48 hrs; details: MDA-MB-231, 48 h; in short: as §1
[1] = read-out: Log LC50 (the source's name) (converted)

Cn1c2ccccc2c2c(=O)n(CCCC(=O)NCCc3c[nH]cn3)c3c(-c4ccccc4)nnn3c21
GI50 (CCRF-CEM): 1510 nM
LC50 (CCRF-CEM): > 50.1 µM
TGI (CCRF-CEM; read-out: pTGI (converted)): > 50.1 µM
GI50 (HL-60): 11.7 µM
LC50 (HL-60): > 50.1 µM
TGI (HL-60; read-out: pTGI (converted)): 28.2 µM
GI50 (MOLT-4): 3.98 µM
LC50 (MOLT-4): > 50.1 µM
TGI (MOLT-4; read-out: pTGI (converted)): 21.4 µM
GI50 (RPMI-8226): 10.5 µM
LC50 (RPMI-8226): > 50.1 µM
TGI (RPMI-8226; read-out: pTGI (converted)): 28.8 µM
GI50 (EKVX): 10 µM
LC50 (EKVX): > 50.1 µM
TGI (EKVX; read-out: pTGI (converted)): 24 µM
GI50 (HOP-92): 1350 nM
LC50 (HOP-92): 44.7 µM
TGI (HOP-92; read-out: pTGI (converted)): 5.5 µM
GI50 (NCI-H226): > 50.1 µM
CC50 (NCI-H226; [1]): > 50.1 µM
TGI (NCI-H226; read-out: pTGI): > 50.1 µM
TGI (NCI-H23; Homo sapiens, NCI-H23, 48 h, read-out: pTGI (converted)): 46.8 µM
CC50 (NCI-H23; [1]): 13.2 µM
GI50 (NCI-H322M): 11 µM
LC50 (NCI-H322M): > 50.1 µM
TGI (NCI-H322M; read-out: pTGI (converted)): 29.5 µM
GI50 (HCT-116): 5.89 µM
LC50 (HCT-116): 32.4 µM
TGI (HCT-116; read-out: pTGI (converted)): 13.8 µM
GI50 (HT-29): 8.51 µM
LC50 (concentration killing 50% of cells) (HT-29): 37.2 µM
TGI (HT-29; read-out: pTGI (converted)): 17.8 µM
GI50 (KM12): 8.13 µM
LC50 (KM12): 35.5 µM
TGI (KM12; read-out: pTGI (converted)): 17 µM
GI50 (SF-268): 11.7 µM
CC50 (SF-268; [1]): > 50.1 µM
TGI (SF-268; read-out: pTGI (converted)): 31.6 µM
GI50 (SF-295): 9.12 µM
LC50 (SF-295): 34.7 µM
TGI (SF-295; read-out: pTGI (converted)): 17.8 µM
GI50 (SF-539): 9.33 µM
LC50 (concentration killing 50% of cells) (SF-539): 31.6 µM
TGI (SF-539; read-out: pTGI (converted)): 17.4 µM
GI50 (SNB-19): 11.7 µM
LC50 (SNB-19): 49 µM
TGI (SNB-19; read-out: pTGI (converted)): 24 µM
GI50 (U-251): 9.55 µM
LC50 (U-251): 36.3 µM
TGI (U-251; read-out: pTGI (converted)): 18.6 µM
GI50 (LOX IMVI): 11.2 µM
LC50 (lethal concentration, 50% cell kill) (LOX IMVI): 46.8 µM
TGI (LOX IMVI; read-out: pTGI (converted)): 22.9 µM
GI50 (Malme-3M): 7.59 µM
LC50 (Malme-3M): 37.2 µM
TGI (Malme-3M; read-out: pTGI (converted)): 16.6 µM
GI50 (M14): 12 µM
LC50 (M14): 49 µM
TGI (M14; read-out: pTGI (converted)): 24.5 µM
GI50 (SK-MEL-5): 9.12 µM
LC50 (SK-MEL-5): 32.4 µM
TGI (SK-MEL-5; read-out: pTGI (converted)): 17 µM
GI50 (UACC-257): 12 µM
LC50 (UACC-257): 38.9 µM
TGI (UACC-257; read-out: pTGI (converted)): 21.4 µM
GI50 (UACC-62): 9.77 µM
LC50 (UACC-62): 31.6 µM
TGI (UACC-62; read-out: pTGI (converted)): 17.8 µM
GI50 (OVCAR-5): 11 µM
LC50 (concentration killing 50% of cells) (OVCAR-5): 38 µM
TGI (OVCAR-5; read-out: pTGI (converted)): 20.4 µM
GI50 (OVCAR-8): 10 µM
LC50 (OVCAR-8): 42.7 µM
TGI (OVCAR-8; read-out: pTGI (converted)): 20.9 µM
GI50 (A498): 7.59 µM
CC50 (A498; [1]): 30.9 µM
TGI (A498; read-out: pTGI (converted)): 15.1 µM
GI50 (CAKI-1): 12 µM
LC50 (concentration killing 50% of cells) (CAKI-1): > 50.1 µM
TGI (CAKI-1; read-out: pTGI (converted)): 33.1 µM
GI50 (RXF 393): 7.41 µM
LC50 (RXF 393): 44.7 µM
TGI (RXF 393; read-out: pTGI (converted)): 18.2 µM
GI50 (TK-10): 4.79 µM
LC50 (TK-10): 26.9 µM
TGI (TK-10; read-out: pTGI (converted)): 11.5 µM
GI50 (DU-145): 6.92 µM
LC50 (DU-145): 27.5 µM
TGI (DU-145; read-out: pTGI (converted)): 13.8 µM
GI50 (MCF7): 12.9 µM
LC50 (MCF7): > 50.1 µM
TGI (MCF7; read-out: pTGI (converted)): 30.2 µM
GI50 (MDA-MB-231): 9.33 µM
LC50 (concentration killing 50% of cells) (MDA-MB-231): 37.2 µM
TGI (MDA-MB-231; read-out: pTGI (converted)): 18.6 µM

From ChEMBL document CHEMBL1142436, “Design and synthesis of 4-substituted indolo[3,2-e][1,2,3]triazolo[1,5-a]pyrimidine derivatives with antitumor activity” (2008)
